Assay results from ChEMBL document CHEMBL4689842, “EUbOPEN Chemogenomics Library wave 1” (2021).

Key:
[1] = system: Fibroblast; test: Incucyte cell viability with human fibroblast; format: toxicity, cell-based; conditions: 10 µM, compound concentration 10 uM; note: filed as whole numbers so only -1 and 0 and 1 occur
[2] = system: HEK-293T; test: Multiplex assay against HEK293T; format: toxicity, cell-based; conditions: human;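 for Population Tubulin-Different-Phenotype (%): share of the cells with healthy nuclei that show this phenotype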
Procedure, shortened: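 Phenotypes for tubulin, mitochondrial mass and membrane permeability are expressed as per cents of healthy-nucleus cells. Cells were stained live at seeding with Hoechst33342, BioTracker Green Microtubule Cytoskeleton Dye, MitoTracker Red and Annexin V Alexa Fluor 680, then imaged after compound addition on a CQ1 microscope at 37°C and 5% CO2. Machine-learning gating in CellPathfinder separated Hoechst high-intensity objects from normal cells, divided normal cells by nuclear state (healthy, pyknosed, fragmented) and divided pyknosed cells into mitotic or apoptotic.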

[3] = 12 h, 1 µM, compound concentration 1 uM, replicate 1
[4] = 12 h, 1 µM, compound concentration 1 uM, replicate 2
[5] = 12 h, 10 µM, compound concentration 10 uM, replicate 1
[6] = 12 h, 10 µM, compound concentration 10 uM, replicate 2
[7] = 24 h, 1 µM, compound concentration 1 uM, replicate 1
[8] = 24 h, 1 µM, compound concentration 1 uM, replicate 2
[9] = 24 h, 10 µM, compound concentration 10 uM, replicate 1
[10] = 24 h, 10 µM, compound concentration 10 uM, replicate 2
[11] = 48 h, 1 µM, compound concentration 1 uM, replicate 1
[12] = 48 h, 1 µM, compound concentration 1 uM, replicate 2
[13] = 48 h, 10 µM, compound concentration 10 uM, replicate 1
[14] = 48 h, 10 µM, compound concentration 10 uM, replicate 2

Question: Which results are given for `C=CC(=O)Nc1cc(-n2c(=O)ccc3cnc4ccc(-c5ccc(NS(C)(=O)=O)cc5)cc4c32)ccc1C`?
Answer: Growth Rate ([1]; 0 h, replicate number 1, timepoint 0 hours): 0; Growth Rate ([1]; 6 h, replicate number 1, timepoint 6 hours): 1; Growth Rate ([1]; 6 h, replicate number 2, timepoint 6 hours): 0; Growth Rate ([1]; 12 h, replicate number 1, timepoint 12 hours): 1; Growth Rate ([1]; 12 h, replicate number 2, timepoint 12 hours): 0; Growth Rate ([1]; 18 h, replicate number 1, timepoint 18 hours): 1; Growth Rate ([1]; 18 h, replicate number 2, timepoint 18 hours): 0; Growth Rate ([1]; 24 h, replicate number 1, timepoint 24 hours): 1; Growth Rate ([1]; 24 h, replicate number 2, timepoint 24 hours): 0; Population Apoptotic (%) [2, 3]: 44%; Population Fragmented Nuclei (%) [2, 3]: 15%; Population Healthy Nuclei (%) [2, 3]: 22%; Population Hoechst High Intensity Objects (%) [2, 3]: 22%; Population Membrane Permeable-Phenotype (%) [2, 3]: 0%; Population Mitochondria Different-Phenotype (%) [2, 3]: 76%; Population Mitotic Cells (%) [2, 3]: 55%; Population Normal (%) [2, 3]: 77%; Population Pyknosed Nuclei (%) [2, 3]: 62%; Population Tubulin-Different-Phenotype (%) [2, 3]: 50%; Total Cell Count [2, 3]: 174; Population Apoptotic (%) [2, 4]: 13%; Population Fragmented Nuclei (%) [2, 4]: 13%; Population Healthy Nuclei (%) [2, 4]: 35%; Population Hoechst High Intensity Objects (%) [2, 4]: 5%; Population Membrane Permeable-Phenotype (%) [2, 4]: 17%; Population Mitochondria Different-Phenotype (%) [2, 4]: 15%; Population Mitotic Cells (%) [2, 4]: 86%; Population Normal (%) [2, 4]: 94%; Population Pyknosed Nuclei (%) [2, 4]: 50%; Population Tubulin-Different-Phenotype (%) [2, 4]: 26%; Total Cell Count [2, 4]: 171; Population Apoptotic (%) [2, 5]: 50%; Population Fragmented Nuclei (%) [2, 5]: 20%; Population Healthy Nuclei (%) [2, 5]: 19%; Population Hoechst High Intensity Objects (%) [2, 5]: 16%; Population Membrane Permeable-Phenotype (%) [2, 5]: 0%; Population Mitochondria Different-Phenotype (%) [2, 5]: 86%; Population Mitotic Cells (%) [2, 5]: 50%; Population Normal (%) [2, 5]: 83%; Population Pyknosed Nuclei (%) [2, 5]: 60%; Population Tubulin-Different-Phenotype (%) [2, 5]: 63%; Total Cell Count [2, 5]: 184; Population Apoptotic (%) [2, 6]: 13%; Population Fragmented Nuclei (%) [2, 6]: 0%; Population Healthy Nuclei (%) [2, 6]: 40%; Population Hoechst High Intensity Objects (%) [2, 6]: 8%; Population Membrane Permeable-Phenotype (%) [2, 6]: 9%; Population Mitochondria Different-Phenotype (%) [2, 6]: 34%; Population Mitotic Cells (%) [2, 6]: 86%; Population Normal (%) [2, 6]: 91%; Population Pyknosed Nuclei (%) [2, 6]: 58%; Population Tubulin-Different-Phenotype (%) [2, 6]: 42%; Total Cell Count [2, 6]: 204; Population Apoptotic (%) [2, 7]: 42%; Population Fragmented Nuclei (%) [2, 7]: 15%; Population Healthy Nuclei (%) [2, 7]: 28%; Population Hoechst High Intensity Objects (%) [2, 7]: 19%; Population Membrane Permeable-Phenotype (%) [2, 7]: 15%; Population Mitochondria Different-Phenotype (%) [2, 7]: 62%; Population Mitotic Cells (%) [2, 7]: 57%; Population Normal (%) [2, 7]: 80%; Population Pyknosed Nuclei (%) [2, 7]: 55%; Population Tubulin-Different-Phenotype (%) [2, 7]: 57%; Total Cell Count [2, 7]: 173; Population Apoptotic (%) [2, 8]: 11%; Population Fragmented Nuclei (%) [2, 8]: 9%; Population Healthy Nuclei (%) [2, 8]: 58%; Population Hoechst High Intensity Objects (%) [2, 8]: 3%; Population Membrane Permeable-Phenotype (%) [2, 8]: 11%; Population Mitochondria Different-Phenotype (%) [2, 8]: 16%; Population Mitotic Cells (%) [2, 8]: 88%; Population Normal (%) [2, 8]: 96%; Population Pyknosed Nuclei (%) [2, 8]: 31%; Population Tubulin-Different-Phenotype (%) [2, 8]: 32%; Total Cell Count [2, 8]: 199; Population Apoptotic (%) [2, 9]: 48%; Population Fragmented Nuclei (%) [2, 9]: 19%; Population Healthy Nuclei (%) [2, 9]: 22%; Population Hoechst High Intensity Objects (%) [2, 9]: 13%; Population Membrane Permeable-Phenotype (%) [2, 9]: 0%; Population Mitochondria Different-Phenotype (%) [2, 9]: 78%; Population Mitotic Cells (%) [2, 9]: 51%; Population Normal (%) [2, 9]: 86%; Population Pyknosed Nuclei (%) [2, 9]: 58%; Population Tubulin-Different-Phenotype (%) [2, 9]: 59%; Total Cell Count [2, 9]: 194; Population Apoptotic (%) [2, 10]: 25%; Population Fragmented Nuclei (%) [2, 10]: 4%; Population Healthy Nuclei (%) [2, 10]: 56%; Population Hoechst High Intensity Objects (%) [2, 10]: 2%; Population Membrane Permeable-Phenotype (%) [2, 10]: 7%; Population Mitochondria Different-Phenotype (%) [2, 10]: 30%; Population Mitotic Cells (%) [2, 10]: 74%; Population Normal (%) [2, 10]: 97%; Population Pyknosed Nuclei (%) [2, 10]: 39%; Population Tubulin-Different-Phenotype (%) [2, 10]: 57%; Total Cell Count [2, 10]: 228; Population Apoptotic (%) [2, 11]: 45%; Population Fragmented Nuclei (%) [2, 11]: 21%; Population Healthy Nuclei (%) [2, 11]: 17%; Population Hoechst High Intensity Objects (%) [2, 11]: 23%; Population Membrane Permeable-Phenotype (%) [2, 11]: 3%; Population Mitochondria Different-Phenotype (%) [2, 11]: 40%; Population Mitotic Cells (%) [2, 11]: 54%; Population Normal (%) [2, 11]: 76%; Population Pyknosed Nuclei (%) [2, 11]: 60%; Population Tubulin-Different-Phenotype (%) [2, 11]: 33%; Total Cell Count [2, 11]: 204; Population Apoptotic (%) [2, 12]: 9%; Population Fragmented Nuclei (%) [2, 12]: 7%; Population Healthy Nuclei (%) [2, 12]: 81%; Population Hoechst High Intensity Objects (%) [2, 12]: 6%; Population Membrane Permeable-Phenotype (%) [2, 12]: 10%; Population Mitochondria Different-Phenotype (%) [2, 12]: 4%; Population Mitotic Cells (%) [2, 12]: 90%; Population Normal (%) [2, 12]: 93%; Population Pyknosed Nuclei (%) [2, 12]: 10%; Population Tubulin-Different-Phenotype (%) [2, 12]: 22%; Total Cell Count [2, 12]: 321; Population Apoptotic (%) [2, 13]: 52%; Population Fragmented Nuclei (%) [2, 13]: 24%; Population Healthy Nuclei (%) [2, 13]: 18%; Population Hoechst High Intensity Objects (%) [2, 13]: 18%; Population Membrane Permeable-Phenotype (%) [2, 13]: 16%; Population Mitochondria Different-Phenotype (%) [2, 13]: 29%; Population Mitotic Cells (%) [2, 13]: 47%; Population Normal (%) [2, 13]: 81%; Population Pyknosed Nuclei (%) [2, 13]: 56%; Population Tubulin-Different-Phenotype (%) [2, 13]: 45%; Total Cell Count [2, 13]: 204; Population Apoptotic (%) [2, 14]: 17%; Population Fragmented Nuclei (%) [2, 14]: 5%; Population Healthy Nuclei (%) [2, 14]: 79%; Population Hoechst High Intensity Objects (%) [2, 14]: 3%; Population Membrane Permeable-Phenotype (%) [2, 14]: 8%; Population Mitochondria Different-Phenotype (%) [2, 14]: 6%; Population Mitotic Cells (%) [2, 14]: 82%; Population Normal (%) [2, 14]: 96%; Population Pyknosed Nuclei (%) [2, 14]: 15%; Population Tubulin-Different-Phenotype (%) [2, 14]: 27%; Total Cell Count [2, 14]: 457
